We go through eleven compounds from ChEMBL document CHEMBL1125633, “1H-imidazo[4,5-c]quinolin-4-amines: novel non-xanthine adenosine antagonists” (J Med Chem, 1991).

Assay [1] has as its target T1, Adenosine receptor A1 (Rattus norvegicus, UniProt P25099).
T1 sequence (P25099 whole entry): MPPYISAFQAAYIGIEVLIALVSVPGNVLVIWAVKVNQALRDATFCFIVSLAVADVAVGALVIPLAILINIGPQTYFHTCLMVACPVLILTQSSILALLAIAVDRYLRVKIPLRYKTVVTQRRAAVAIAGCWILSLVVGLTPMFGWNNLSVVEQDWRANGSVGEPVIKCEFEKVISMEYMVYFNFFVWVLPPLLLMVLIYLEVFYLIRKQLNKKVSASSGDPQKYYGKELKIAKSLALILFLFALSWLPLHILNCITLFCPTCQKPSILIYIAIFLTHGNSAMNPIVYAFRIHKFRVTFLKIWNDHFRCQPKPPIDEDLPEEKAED
The experiment in a line: Displacement of [3H]CPX from adenosine A1 receptor of rat brain cortical membrane. On the technique in general: Loss of bound radioactivity is the signal in a displacement assay; it reports binding, not function.

Assay [2] addresses T2, Adenosine A2 receptor (Rattus norvegicus, UniProt P29276+P30543). Kind of assay: (§1) Binding affinity for adenosine A2 receptor using [3H]NECA in rat striatal membrane. The class given is cell membranes, Striatum.
The target in assay [3] is T3, Adenosine receptor A1 (Bos taurus, UniProt P28190).
T3 sequence (P28190 whole entry): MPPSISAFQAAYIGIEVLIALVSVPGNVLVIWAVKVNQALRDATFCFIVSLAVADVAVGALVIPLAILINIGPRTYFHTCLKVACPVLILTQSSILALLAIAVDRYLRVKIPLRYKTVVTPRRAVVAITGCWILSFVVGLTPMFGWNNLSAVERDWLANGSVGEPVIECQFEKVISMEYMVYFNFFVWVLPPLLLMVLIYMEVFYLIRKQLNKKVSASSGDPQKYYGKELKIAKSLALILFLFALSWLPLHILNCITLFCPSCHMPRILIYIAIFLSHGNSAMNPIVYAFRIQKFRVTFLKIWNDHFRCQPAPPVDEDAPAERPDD
Kind of assay: Displacement of [3H]CPX from adenosine A1 receptor of calf brain cortical membrane. The procedure, abridged: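 Calf brain cortical membranes, about 15 μg protein, incubated with 0.1 nM [3H]CPX in 50 mM Tris-HCl pH 7.4 for 1 h at 25 °C in duplicate. Nonspecific binding was defined with 10 μM R-PIA. DMSO was at most 1% final. Filter-bound radioactivity was counted. Means of three experiments.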

The target in assay [4] is Adenosine receptors; A1 & A2 (Rattus norvegicus) (UniProt P29276+P25099+P30543). Kind of assay: Ratio of Ki for adenosine A2 and A1 receptors. The class given is protein assay.
In assay [5] the target is T2, Adenosine A2 receptor. The assay is described as §1. The class given is cell membranes, Striatum. The method in brief:
(§2)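 Rat striatal membranes from male Wistar rats, treated with 2 IU/mL adenosine deaminase for 30 min at 37 °C. Binding used about 50 μg protein and 4 nM [3H]NECA in 50 mM Tris-HCl, 10 mM MgCl2, pH 7.7, with 50 nM CPA added to block A1 sites. Nonspecific binding was defined with 100 μM CPA. Incubation 1 h at 25 °C in duplicate, ended by filtration and scintillation counting.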
The source holds these as a separate data set.

The target in assay [6] is Adenosine A2 receptor (Rattus norvegicus) (UniProt P29276+P30543). Kind of assay: Inhibitory binding activity for adenosine A2 receptor using [3H]NECA in rat striatal membrane at 1 uM. The class given is cell membranes. The conditions noted are these: Striatum. The procedure, abridged: as §2

For orientation: Ki means the equilibrium dissociation constant of an inhibitor or competing ligand from its target. A high value points to a looser hold on the target. In general, inhibition refers to the relative decrease from the control value, in per cent.

As for `c1ccc(-c2nc3c(NC4CCCC4)[nH]c4ccccc4c-3n2)cc1`, the values for the Ki at Adenosine receptor A1 [1], at Adenosine A2 receptor [2] and on Adenosine receptor A1 [3] were 10 nM, 450 nM and 1.5 nM, respectively.

Regarding `c1ccc2c3ncnc-3c(NC3CCCC3)[nH]c2c1`, the values for the inhibition constant Ki at Adenosine receptor A1 [1], at Adenosine A2 receptor [2] and on Adenosine receptor A1 [3] were 43 nM, 290 nM and 10 nM, respectively. In addition, in assay [4], the Ratio was 6.7.

Consider `C[C@H](Cc1ccccc1)Nc1[nH]c2ccccc2c2ncnc1-2`, for which the inhibitory constant (Ki) is 310 nM at Adenosine receptor A1 [1], 810 nM at Adenosine A2 receptor [2] and 74 nM at Adenosine receptor A1 [3]. The Ratio in assay [4] is 2.6.

On to `Nc1[nH]c2ccccc2c2nc(-c3ccccc3)nc1-2`, for which the results for the Ki at Adenosine receptor A1 [1], on Adenosine A2 receptor [2] and on Adenosine receptor A1 [3] were 34 nM, 290 nM and 17 nM, respectively.

As for `c1ccc(Nc2[nH]c3ccccc3c3ncnc2-3)cc1`, the Ki at Adenosine receptor A1 [1] is 2100 nM; on Adenosine A2 receptor [5], 10500 nM; at Adenosine receptor A1 [3], 490 nM. The Ratio in assay [4] turned out to be 5.

Regarding `C[C@@H](Cc1ccccc1)Nc1[nH]c2ccccc2c2ncnc1-2`, the inhibitory constant (Ki) at Adenosine receptor A1 [1] was determined as 1500 nM; on Adenosine A2 receptor [2], 2800 nM; at Adenosine receptor A1 [3], 460 nM. Also, the Ratio in assay [4] turned out to be 1.9.

Take `c1ccc(Nc2[nH]c3ccccc3c3nc(-c4ccccc4)nc2-3)cc1`: the inhibition constant (Ki) was 460 nM on Adenosine receptor A1 [1] and 50 nM at Adenosine receptor A1 [3]. Besides, the inhibition in assay [6] was 9%.

For the compound `c1ccc(Nc2nc3ccccc3c3[nH]c(C4CCCC4)nc23)cc1`, the Ki was determined as 230 nM at Adenosine receptor A1 [1] and 23 nM at Adenosine receptor A1 [3]. The compound also showed an inhibition in assay [6] of 6%.

With `Nc1[nH]c2ccccc2c2ncnc1-2`, the results for the inhibition constant (Ki) on Adenosine receptor A1 [1], at Adenosine A2 receptor [5] and at Adenosine receptor A1 [3] were 1600 nM, 1400 nM and 1700 nM, respectively. Further, in assay [4], the Ratio amounted to 0.9.

As for `Nc1[nH]c2ccccc2c2nc(C3CCCC3)nc1-2`, the Ki was 270 nM on Adenosine receptor A1 [1], 740 nM on Adenosine A2 receptor [2] and 290 nM at Adenosine receptor A1 [3]. Besides, the Ratio in assay [4] came to 3.

Regarding `c1ccc2c3nc(C4CCCC4)nc-3c(NC3CCCC3)[nH]c2c1`, the figures for the Ki at Adenosine receptor A1 [1], on Adenosine A2 receptor [2] and at Adenosine receptor A1 [3] were 39 nM, 450 nM and 9.1 nM, respectively.
